Results reported in ChEMBL document CHEMBL3526029, “Disposition and metabolism of GSK2251052 in humans: a novel boron-containing antibiotic” (Drug Metab Dispos, 2013).

Legend:
Blood [1] = assay: AUC (0 to t) in healthy human whole blood assessed as radioactivity at 1500 mg, iv infusion for 1 hr as single dose; assay type: ADME, organism-based; conditions: in vivo
How it was run: (§1)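 Six fasted healthy men received 1500 mg [14C]GSK2251052 as a 1-h i.v. infusion. Blood and plasma were sampled from predose to 336 h after infusion start. Radioactivity was counted by LSC; plasma below 870 ng eq/ml was reanalysed by accelerator MS, with predose background subtracted. Noncompartmental analysis used actual sampling times, linear-up/log-down trapezoids and CL = dose/AUC(0-∞).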

Blood [2] = assay: AUC (0 to infinity) in healthy human whole blood assessed as radioactivity at 1500 mg, iv infusion for 1 hr as single dose; assay type: ADME, organism-based; parameters: dose 1500 mg, route intravenous, time infinity; conditions: in vivo; how it was run: as §1
Blood [3] = assay: Clearance in healthy human whole blood assessed as radioactivity at 1500 mg, iv infusion for 1 hr as single dose; assay type: ADME, organism-based; conditions: in vivo; how it was run: as §1
Blood [4] = assay: Volume of distribution at steady state in healthy human whole blood assessed as radioactivity at 1500 mg, iv infusion for 1 hr as single dose; assay type: ADME, organism-based; conditions: in vivo
How it was run: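 Healthy males got a 1500 mg [14C] dose as a 1-h IV infusion. K2EDTA blood was taken at serial times to 336 h. Radioactivity in blood and plasma was measured by LSC; plasma below 870 ng eq/ml was re-measured by accelerator mass spectrometry. Vss = CL × MRT, with CL = dose/AUC(0-∞), from noncompartmental analysis on actual times.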

[5] = Drug recovery in healthy human urine at 1500 mg, iv infusion for 1 hr as single dose after 168 hrs; assay type: ADME, organism-based; conditions: read-out: Drug recovery
[6] = Drug recovery in healthy human feces at 1500 mg, iv infusion for 1 hr as single dose after 192 hrs; assay type: ADME, organism-based; conditions: faeces, read-out: Drug recovery
[7] = Drug recovery in healthy human feces at 1500 mg, iv infusion for 1 hr as single dose after 264 hrs; assay type: ADME, organism-based; conditions: faeces, read-out: Drug recovery
Plasma [8] = assay: AUC (0 to t) in healthy human plasma assessed as radioactivity at 1500 mg, iv infusion for 1 hr as single dose; assay type: ADME, organism-based; conditions: in vivo; how it was run: as §1
Plasma [9] = assay: Clearance in healthy human plasma assessed as radioactivity at 1500 mg, iv infusion for 1 hr as single dose; assay type: ADME, organism-based; conditions: in vivo; how it was run: as §1
[10] = Total drug recovery in healthy human at 1500 mg, iv infusion for 1 hr as single dose after 48 hrs; assay type: ADME, organism-based; conditions: in vivo, read-out: Drug recovery
How it was run: (§2)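 Six healthy adult males, fasted ≥10 h, got one 1500 mg [14C]GSK2251052 dose ([…], 0.56 MBq) as a constant-rate 1-h IV infusion in 0.9% NaCl. Urine was collected at 0–6, 6–12 and 12–24 h, then in 24-h blocks to 336 h; feces in 24-h blocks. Urine was counted directly by LSC; feces were homogenized and combusted in duplicate before LSC. Cumulative recovery is given as mean % of dose.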

[11] = Total drug recovery in healthy human at 1500 mg, iv infusion for 1 hr as single dose after 72 hrs; assay type: ADME, organism-based; conditions: in vivo, read-out: Drug recovery; how it was run: as §2
[12] = Total drug recovery in healthy human at 1500 mg, iv infusion for 1 hr as single dose after 168 hrs; assay type: ADME, organism-based; conditions: in vivo, read-out: Drug recovery
[13] = Total drug recovery in healthy human at 1500 mg, iv infusion for 1 hr as single dose after 216 hrs; assay type: ADME, organism-based; conditions: in vivo, read-out: Drug recovery; how it was run: as §2
[14] = Total drug recovery in healthy human at 1500 mg, iv infusion for 1 hr as single dose after 240 hrs; assay type: ADME, organism-based; conditions: in vivo, read-out: Drug recovery; how it was run: as §2
Homo sapiens = assay: Toxicity in healthy human assessed as serious adverse events at 1500 mg, iv infusion for 1 hr as single dose; assay type: organism-based; conditions: in vivo
How it was run: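 Single-center, open-label phase I study in six healthy adult males, fasted ≥10 h. Each got one 1500 mg [14C]GSK2251052 dose as a constant-rate 1-h IV infusion. Safety was monitored throughout, with follow-up for at least 336 h after dosing.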

[15] = Drug recovery in healthy human urine at 1500 mg, iv infusion for 1 hr as single dose after 120 to 336 hrs by HPLC method; assay type: ADME, organism-based; conditions: in the assay text read “0 to 120 hrs” for “120 to 336 hrs”, read-out: Drug recovery
How it was run: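 Urine pooled by weight per subject over 0–120 h; 120–336 h pools from all subjects combined into one composite. Centrifuged at ~21,000g, then supernatant profiled by HPLC (Atlantis T3, ammonium acetate pH 4.5/methanol, 30°C) with radiochemical detection plus MS identification. Results are % of dose, corrected for centrifugation recovery measured by triplicate LSC.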

[16] = Drug metabolism in cynomolgus monkey kidney S9 fraction assessed as (S)-3-(3-(aminomethyl)-1-hydroxy-1,3-dihydrobenzo[c][1,2]oxaborol-7-yloxy)propanoicacid formation at 50 to 500 uM after 3 hrs by liquid scintillation counting in presence of NAD+; assay type: ADME, Macaca fascicularis; conditions: s9, 3 h
How it was run: (§3)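 [14C]GSK2251052 was incubated in triplicate for 1 or 3 h at 37°C with 4 mg/ml S9 (monkey liver, lung or kidney; human liver), liver cytosol or liver microsomes and 7.5 mM NAD+. Buffer was pyrophosphate at pH 7.4, 8.4 or 8.8. Controls lacked cofactor or enzyme. Reactions were quenched with acetonitrile, counted by LSC, and pooled for radio-HPLC.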

[17] = Drug recovery in healthy human urine at 1500 mg, iv infusion for 1 hr as single dose after 264 hrs; assay type: ADME, organism-based; conditions: read-out: Drug recovery
[18] = Drug recovery in healthy human urine at 1500 mg, iv infusion for 1 hr as single dose after 312 hrs; assay type: ADME, organism-based; conditions: read-out: Drug recovery
[19] = Drug recovery in healthy human urine at 1500 mg, iv infusion for 1 hr as single dose after 336 hrs; assay type: ADME, organism-based; conditions: read-out: Drug recovery
[20] = Drug recovery in healthy human feces at 1500 mg, iv infusion for 1 hr as single dose after 24 hrs; assay type: ADME, organism-based; conditions: read-out: Drug recovery
[21] = Drug recovery in healthy human feces at 1500 mg, iv infusion for 1 hr as single dose after 48 hrs; assay type: ADME, organism-based; conditions: read-out: Drug recovery
[22] = Drug recovery in healthy human feces at 1500 mg, iv infusion for 1 hr as single dose after 72 hrs; assay type: ADME, organism-based; conditions: read-out: Drug recovery
[23] = Drug recovery in healthy human feces at 1500 mg, iv infusion for 1 hr as single dose after 96 hrs; assay type: ADME, organism-based; conditions: read-out: Drug recovery
Liver microsome = assay: Drug metabolism in human liver microsomes assessed as (S)-3-(3-(aminomethyl)-1-hydroxy-1,3-dihydrobenzo[c][1,2]oxaborol-7-yloxy)propanoicacid formation at 50 to 500 uM after 3 hrs by liquid scintillation counting in presence of NAD+; assay type: ADME; how it was run: as §3
[24] = Drug metabolism in cynomolgus monkey liver S9 fraction assessed as (S)-3-(3-(aminomethyl)-1-hydroxy-1,3-dihydrobenzo[c][1,2]oxaborol-7-yloxy)propanoicacid formation at 50 to 500 uM after 3 hrs by liquid scintillation counting in presence of NAD+ and ADH inhibitor 4-MP; assay type: ADME, subcellular, Macaca fascicularis; conditions: s9, 3 h
How it was run: (§4)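 NAD+ (7.5 mM) incubations of [14C]GSK2251052 with 4 mg/ml monkey liver cytosol or liver S9 in pyrophosphate buffer included 4-MP at 0.6 mM final. Incubations ran in triplicate at 37°C. Extracts were counted by LSC and pooled for radio-HPLC.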

[25] = Drug metabolism in cynomolgus monkey cytosol assessed as (S)-3-(3-(aminomethyl)-1-hydroxy-1,3-dihydrobenzo[c][1,2]oxaborol-7-yloxy)propanoicacid formation at 50 to 500 uM after 3 hrs by liquid scintillation counting in presence of NAD+ and ADH inhibitor 4-MP; assay type: ADME, Macaca fascicularis, Liver; how it was run: as §4

AUCt (Blood [1]): 141 µg·h/mL
AUC (Blood [2]): 193 µg·h/mL
CL (Blood [3]): 7.79 L/h
Vdss (Blood [4]): 116 L
dose excreted at 168 h [5]: 86.4%
dose excreted at 192 h [6]: 7.6%
dose excreted at 264 h [7]: 7.6%
AUCt (Plasma [8]): 191 µg·h/mL
CL (Plasma [9]): 7.7 L/h
dose excreted at 48 h [10]: 70.5%
dose excreted at 72 h [11]: 81.2%
dose excreted at 168 h [12]: 94%
dose excreted at 216 h [13]: 95.8%
dose excreted at 240 h [14]: 96.4%
dose excreted [15]: 28.9%
Drug metabolism [16]: metabolite_not_detected
dose excreted at 264 h [17]: 89.3%
dose excreted at 312 h [18]: 90.2%
dose excreted at 336 h [19]: 90.5%
dose excreted at 24 h [20]: 0.1%
dose excreted at 48 h [21]: 1.3%
dose excreted at 72 h [22]: 4.3%
dose excreted at 96 h [23]: 6.4%
Drug metabolism (Liver microsome): metabolite_not_detected
Drug metabolism [24]: metabolite_not_detected
Drug metabolism [25]: metabolite_not_detected
SMILES: Cl.N[14CH2][C@H]1OB(O)c2c(OCCCO)cccc21
Activity (Homo sapiens): Non-toxic
